Measurements taken from ChEMBL document CHEMBL1155416, “Ethacrynic acid analogues lacking the alpha,beta-unsaturated carbonyl unit--potential anti-metastatic drugs” (2010).
Calls of active or inactive are those of the source. No cut-off for these calls is given here.

Tests used:
Format in all cases: functional
[1] = (§1) Antimigration against human MCF7/AZ cells at 10 to 25 uM after 24 hrs by wound healing assay
In short: (§2)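 Confluent MCF-7/AZ monolayers were washed twice with PBS and scratched to leave a gap of about 1500 μm, then imaged. Medium with or without compound was added, at concentrations chosen from the 24 h MTT assay. After 24 h of migration the wound was imaged again and compared with the first image. Migration was expressed as migratory velocity (μm/h).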

[2] = Cytotoxicity against human MCF7/AZ cells assessed as reduction of cell viability after 24 hrs by MTT assay
In short: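 MCF-7/AZ cells were seeded at 1.5 × 10^4 cells/well in medium with 5% FBS and penicillin/streptomycin, then grown 24 h at 37 C under 5% CO2. They were exposed 24 h to eight concentrations (1, 5, 10, 20, 40, 60, 80, 100 μM). Part of the medium was removed before adding MTT, and OD was read. Mean OD came from three independent experiments. OD80/IC20 (20% viability loss) was read from the graphs.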

MCF7/AZ = test: as §1; in short: as §2

Compound | inhibition (INH) [1] | IC20 [2] | inhibition (MCF7/AZ)
CCC(=O)c1cc(OC)c(OCC(=O)O)c(OC)c1 | 52% | > 100 µM | –
CCC(=O)c1ccc(OCC(=O)O)c(OC)c1 | 38% | > 100 µM | –
CCC(=O)c1ccc(OCC(=O)O)cc1C | – | 10 µM | inactive
CCC(=O)c1ccc(OCC(=O)O)cc1 | – | 25 µM | inactive
CCC(=O)c1ccc(OCC(=O)O)c(C)c1 | – | 20 µM | inactive
C=C(CC)C(=O)c1ccc(OCC(=O)O)c(Cl)c1Cl [ETHACRYNIC ACID] | – | > 100 µM | inactive
CCC(=O)c1ccc(OCC(=O)O)cc1OC | 29% | > 100 µM | –
